The entries come from a sample that favours hits as a whole.
INS-1E ATP HTS = protection of INS-1E cells from cytokine death, primary screen, ATP luminescence, single point; INS-1E cytokine-induced death, 48 h; normalised: neutral wells 0, positive control 100; protection from cytokine-induced ATP loss, % at 10 µM; 20,000 compounds, 0.1% hits; AID 488910, 2010;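 active means mean replicate protection from cytokine-induced ATP loss at least 50% and at least 75% of replicates each reaching 50%; inconclusive means meets only one of the two criteria, mean or replicate share; inactive means fails both the mean and replicate share criteria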
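Test system: INS-1E rat cells | Quantity: 8000 cells per well | Medium: Phenol-red-free RPMI with 5% fetal bovine serum | Reagent: Cytokine cocktail of IFN-γ, TNF-α and IL-1β | Doses: One compound concentration, pin transfer | Timing: 48 h co-treatment, 10 min post-lysis read | Technique: Luminescent ATP assay (CellTiter-Glo)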
A1 apoptosis 2 = A1 inhibitors via caspase activation, primary screen, cell-based, luminescence, HTS, two replicates | MEF A1-2A-BIM cells, caspase-Glo luminescence, 3 h; percent of clofoctol response, DMSO zero | caspase activation, % (no concentration beside the values) | 24,000 tested, under 10 active | AID 2465, 2010; in the data active means caspase activation above about 5.9%; inconclusive means no clear call, values can overlap the other calls; inactive means below about 2.2%
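Test system – A1-2A-BIM-expressing MEF cells · Input – 2500 cells/well · Medium – RPMI-1640 growth medium with 10% FBS · Compound dosing – 50 nL pinned compound · Timing – 3 h compound exposure at 37 °C · Technique – Caspase-Glo luminescence (DEVD substrate) · Evaluation – Caspase-3/7 activity from luminescence increase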
T cruzi intra = inhibitors of intracellular Trypanosoma cruzi, primary screen, cell-based, plate reader, single point, set 2 | intracellular Trypanosoma cruzi in host cells | 22,000 compounds, 4.9% hits | activity score (inhibition), % at 5.01 µM | AID 651903, 2012; in the data active means activity score above about 55%; inconclusive means no clear call, values can overlap the other calls;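 further: parasites and compound incubated about four days before reading; 0% = median of neutral control wells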
* hit, by the source's call; ? = inconclusive; . = not tested or not shown.

SMILES | INS-1E ATP HTS | A1 apoptosis 2 | T cruzi intra
O=C(O)CCCCCC(=O)N/N=C/c1nccs1 | -3 | 0 | -16
C#CCOc1ccc(/C=N/NC(=O)c2cccc(C(=O)NO)c2)cc1 | -7 | -8 | -4
O=C1O[C@H](c2ccccc2)[C@H](c2ccccc2)N2[C@H]1[C@@H](C(=O)N1CCCCCCC1)[C@]1(C(=O)Nc3ccccc31)[C@H]2c1ccc(O)cc1 | . | -1 | .
Cc1ccc(S(=O)(=O)Nc2ccc3c(c2)C(=O)N([C@H](C)CO)C[C@H](C)[C@H](CN(C)S(=O)(=O)c2ccccc2)O3)cc1 | . | -1 | 74*
C[C@H](CO)N1C[C@H](C)[C@H](CN(C)Cc2ccc(Oc3ccccc3)cc2)Oc2c(NC(=O)Nc3ccc(C(F)(F)F)cc3)cccc2C1=O | -111 | . | 62*
COc1ccc(NC(=O)Nc2ccc3c(c2)CC(=O)N([C@@H](C)CO)C[C@H](C)[C@@H](CN(C)Cc2ccc(C(F)(F)F)cc2)O3)cc1 | -19 | . | 74*
COCCCNC(=O)[C@@]1(C)c2ccccc2C(=O)N(Cc2cc(C(F)(F)F)cc(C(F)(F)F)c2)[C@H]1c1ccc(CO)cc1 | . | 0 | .
NC(=O)NCC#Cc1ccc2c(c1)[C@]1(C(=O)N2)[C@H](C(=O)Nc2nc3ccccc3s2)[C@H]2C(=O)O[C@H](c3ccccc3)[C@H](c3ccccc3)N2[C@@H]1c1ccccc1OCCO | . | 0 | .
COc1ccc(S(=O)(=O)Nc2ccc3c(c2)CC(=O)N([C@H](C)CO)C[C@H](C)[C@@H](CN(C)Cc2ccc(Cl)c(Cl)c2)O3)cc1 | . | -1 | .
C[C@H](CO)N1C[C@H](C)[C@H](CN(C)S(=O)(=O)c2ccc(F)cc2)Oc2ccc(NS(=O)(=O)c3ccc(F)cc3)cc2C1=O | . | 1 | 68*
O=C(CCCCCCC(=O)Nc1ccccc1O)N/N=C/[C@H](O)[C@@H](O)[C@H](O)[C@H](O)CO[C@H]1O[C@H](CO)[C@H](O)[C@H](O)[C@H]1O | -8 | . | 2
C[C@H]1CN([C@@H](C)CO)C(=O)Cc2cc(NC(=O)Nc3ccc(C(F)(F)F)cc3)ccc2O[C@@H]1CN(C)CC1CC1 | 4 | 1 | -30
O=C(O)CCCCCCC(=O)N/N=C/c1ccc(S(=O)(=O)O)o1 | -9 | 1 | -12
C[C@H](CO)N1C[C@H](C)[C@H](CN(C)C(=O)Nc2cccc3ccccc23)Oc2c(NC(=O)c3ccncc3)cccc2C1=O | 1 | 2 | 70*
C[C@@H]1CCCCO[C@H](CN(C)Cc2ccc(C(=O)Nc3ccccc3N)cc2)[C@@H](C)CN([C@H](C)CO)C(=O)c2cc(NS(=O)(=O)c3ccccc3)ccc2O1 | . | -1 | .
Cc1cc(C(=O)Nc2cccc3c2O[C@@H](CN(C)C(=O)Nc2ccccc2)[C@@H](C)CN([C@H](C)CO)C3=O)n(C)n1 | 4 | -1 | 61*
Cc1ccc(S(=O)(=O)Nc2ccc3c(c2)CC(=O)N([C@@H](C)CO)C[C@@H](C)[C@@H](CN(C)Cc2ccc(C(=O)Nc4ccccc4N)cc2)O3)cc1 | 0 | -1 | 63*
C[C@H](CO)N1C[C@H](C)[C@H](CN(C)C(=O)Nc2ccc(F)cc2)Oc2ncc(-c3cccc(C(F)(F)F)c3)cc2C1=O | . | -1 | 51
C[C@@H]1CN([C@H](C)CO)C(=O)Cc2cc(NS(=O)(=O)c3ccc(Cl)cc3)ccc2O[C@@H]1CN(C)S(=O)(=O)c1ccc(F)cc1 | 3 | . | 67*
C[C@@H]1CN([C@H](C)CO)C(=O)c2cccc(N(C)C)c2O[C@H]1CN(C)Cc1ccc(Oc2ccccc2)cc1 | -40 | 0 | 70*
COc1ccc(CN(C)C[C@@H]2Oc3ccc(NC(=O)Nc4ccc(C(F)(F)F)cc4)cc3CC(=O)N([C@H](C)CO)C[C@H]2C)cc1 | -8 | 0 | -8
C[C@H](CO)N1C[C@H](C)[C@H](CN(C)CC2CC2)Oc2ccc(NC(=O)Nc3cccc4ccccc34)cc2CC1=O | . | 1 | .
C[C@H]1CN([C@@H](C)CO)C(=O)Cc2cc(NC(=O)Nc3cccc4ccccc34)ccc2O[C@@H]1CN(C)Cc1ccc(C(F)(F)F)cc1 | -52 | 0 | 69*
O=C1O[C@@H](c2ccccc2)[C@@H](c2ccccc2)N2[C@@H](c3ccccc3OCCO)[C@]3(C(=O)Nc4ccccc43)[C@@H](C(=O)NC[C@H](O)c3ccccc3)[C@H]12 | . | 0 | .
COC(=O)CCCCCCC(=O)N/N=C/c1ccc(S(=O)(=O)O)o1 | 4 | 0 | -19
SMILES | INS-1E ATP HTS | A1 apoptosis 2 | T cruzi intra
CC1(C)[C@H]2CC=C(/C=N\NC(=O)CCCCCCC(=O)O)[C@@H]1C2 | 6 | 1 | -9
C[C@@H]1CCCCO[C@@H](CN(C)Cc2ccc(C(F)(F)F)cc2)[C@@H](C)CN([C@H](C)CO)C(=O)c2cc(NC(=O)Nc3ccc4c(c3)OCO4)ccc2O1 | -13 | -1 | 70*
O=C1O[C@H](c2ccccc2)[C@H](c2ccccc2)N2[C@H]1[C@@H](C(=O)O)[C@]1(C(=O)Nc3ccc(C#CC4(O)CCCCCC4)cc31)[C@H]2c1ccccc1OCCO | . | 1 | .
COc1ccc(/C=N/NC(=O)CCCCCC(=O)NO)cc1O | . | -1 | .
C[C@H](CO)N1C[C@H](C)[C@H](CN(C)Cc2ccc(C(=O)Nc3ccccc3N)cc2)Oc2ccc(NC(=O)Nc3ccc(C(F)(F)F)cc3)cc2CC1=O | -21 | . | 82*
O=C(N/N=C/c1ccccc1[N+](=O)[O-])c1ccccc1O | -75 | -12 | -8
COc1ccc(NC(=O)Nc2ccc3c(c2)CC(=O)N([C@@H](C)CO)C[C@H](C)[C@H](CN(C)Cc2ccc(C(F)(F)F)cc2)O3)cc1 | -2 | -1 | 2
C[C@@H]1CCCCO[C@@H](CN(C)CC2CCCCC2)[C@@H](C)CN([C@H](C)CO)C(=O)c2cc(NC(=O)Nc3ccc(F)cc3)ccc2O1 | -15 | . | 71*
C[C@H](CO)N1C[C@H](C)[C@H](CN(C)Cc2ccc(C(F)(F)F)cc2)Oc2ccc(NC(=O)Cc3cn(C)c4ccccc34)cc2C1=O | . | -1 | 34
O=C(NO)c1ccc(C(=O)N/N=C/c2ccccc2O)cc1 | 9 | -1 | -31
COc1ccc(CN(C)C[C@@H]2Oc3ccc(NC(=O)Cc4cn(C)c5ccccc45)cc3CC(=O)N([C@H](C)CO)C[C@H]2C)cc1 | -8 | 0 | 65*
O=C(N/N=C/c1ccccc1C(=O)O)c1ccccc1O | -21 | -13 | -15
COc1ccc(CN(C)C[C@H]2Oc3ccc(NS(=O)(=O)c4ccc(OC)cc4)cc3CC(=O)N([C@H](C)CO)C[C@@H]2C)cc1 | . | -1 | .
CCCC[C@H]1OB(O)C[C@H]2C1=C(COc1ccccc1)Cn1c(=O)n(-c3ccccc3)c(=O)n12 | . | 0 | .
C[C@@H]1CN([C@H](C)CO)C(=O)c2cccc(NC(=O)c3nc4ccccc4s3)c2O[C@H]1CN(C)S(=O)(=O)c1ccccc1 | -11 | . | 28
C[C@H](CO)N1C[C@H](C)[C@H](CN(C)C(=O)Nc2ccccc2)Oc2ncc(-c3cccc(C(F)(F)F)c3)cc2C1=O | . | -1 | 64*
C[C@@H]1CN([C@H](C)CO)C(=O)c2cccc(NC(=O)CCCCCC(=O)Nc3ccccc3N)c2O[C@@H]1CN(C)Cc1ccc(Cl)c(Cl)c1 | 3 | . | 61*

From PubChem
